High-throughput results deposited in PubChem by Broad Institute.
An excerpt weighted towards active compounds, which were near 3.7% of everything screened.
FGF22 binding: binders of recombinant human FGF22 by thermal shift | SYPRO orange fluorescence; percent of sucrose octasulfate shift, DMSO zero | activity (Tm shift, normalised), % at 9.99 µM | 340,000 compounds, 1.5% hits | Q9HCT0;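 active = mean Tm shift, scaled 0 neutral to 100 positive control, at about 1.3% or above, every replicate too, limit read from the data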
ERAP1 inh: ERAP1 (human) enzyme inhibition. AID 652197. inhibition, % at 10.7 µM. 340,000 compounds, 0.15% hits. recombinant ERAP1, Leu-AMC fluorescence, 60 min. Q9NZ08;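 active = mean replicate inhibition of at least 30%, or all replicates individually reaching that 30% level; inactive = mean below 30% and not every replicate reaching it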;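 note: 0% = neutral control wells and 100% = L-leucinethiol positive control wells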
F508del corr: correctors of CFTR F508del function in bronchial epithelial cells. 350,000 compounds, 0.36% hits. activity (quench increase), % at 7.58 µM. CFBE cells, YFP halide quenching; stimulated with forskolin plus potentiator P3; % fluorescence drop versus neutral controls. AID 720511;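 active = mean added fluorescence quench of at least 8% versus neutral control, with both replicates also reaching 8%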;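 note: cells transiently co-express mutant CFTR-F508del with the halide-sensitive YFP; corrector assay measuring rescue of mutant channel to the surface after 24 h compound exposure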
DENV2 CPE: inhibitors of DENV2 cytopathic effect; DENV2-infected cells, cytopathic effect rescue, plate reader; CPE inhibition, % at 9.99 µM; 350,000 compounds, 1.7% hits; AID 651640; in the data active = CPE inhibition above about 20%, passing the limit was not always enough; tested in BHK-21 cells;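 note: 0% = median of neutral control wells and 100% = median of positive control wells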
E-selectin induc: E-selectin induction on HUVECs; P16581; HUVEC E-selectin immunofluorescence imaging; normalized: neutral wells 0, TNF-alpha wells 100; activation, % at 7.58 µM; 260,000 compounds, 0.37% hits; AID 686992;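 active = mean E-selectin-positive cell signal at least 10% of the positive control, reached in at least 60% of replicates, without over 20% cell loss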
Target sequence (P16581 whole entry, looked up): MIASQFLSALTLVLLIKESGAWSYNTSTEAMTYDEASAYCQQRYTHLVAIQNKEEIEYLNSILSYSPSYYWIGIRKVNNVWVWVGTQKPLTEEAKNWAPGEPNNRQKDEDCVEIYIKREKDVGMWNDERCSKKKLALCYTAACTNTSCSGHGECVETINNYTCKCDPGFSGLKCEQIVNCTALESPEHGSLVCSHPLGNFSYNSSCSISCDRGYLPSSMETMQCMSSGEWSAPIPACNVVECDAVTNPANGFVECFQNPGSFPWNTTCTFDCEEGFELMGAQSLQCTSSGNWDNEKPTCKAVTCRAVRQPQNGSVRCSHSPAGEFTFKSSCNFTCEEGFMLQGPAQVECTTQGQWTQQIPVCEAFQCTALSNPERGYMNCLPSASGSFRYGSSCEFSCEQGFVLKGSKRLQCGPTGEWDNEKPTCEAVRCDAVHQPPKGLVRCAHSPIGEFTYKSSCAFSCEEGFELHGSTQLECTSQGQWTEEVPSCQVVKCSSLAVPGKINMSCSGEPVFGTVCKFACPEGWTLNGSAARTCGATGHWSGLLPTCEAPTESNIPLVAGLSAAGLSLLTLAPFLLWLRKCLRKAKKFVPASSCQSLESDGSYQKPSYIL
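Test system: HUVEC; input: 3,000 HUVEC/well; measured by: immunofluorescence imaging; read-out: % PE-positive cells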
* hit, by the source's call.

How did O=C(NC[C@@H]1N[C@@H](CO)[C@H]1c1ccccc1)C1CC1 do in these assays?
FGF22 binding: 0; ERAP1 inh: 1; F508del corr: 0; DENV2 CPE: 2; E-selectin induc: 0

What do the screens show for `Cn1c(NCc2ccccc2F)nc2cc(-c3ccsc3)sc2c1=O`?
FGF22 binding: 0; ERAP1 inh: 6; F508del corr: 8.1*; DENV2 CPE: -2; E-selectin induc: 0

How did O=C(Nc1ccccc1)Nc1cccc(C(F)(F)F)c1 do in these assays?
FGF22 binding: 44*; ERAP1 inh: -1; F508del corr: 1; DENV2 CPE: 3

What do the screens show for `COc1ccc(CN2C[C@@H](C)[C@H](OC)CN(C)C(=O)c3cc(NC(=O)c4nc5ccccc5s4)ccc3OC[C@H]2C)cc1`?
FGF22 binding: -1; ERAP1 inh: -2; F508del corr: 3; DENV2 CPE: 4; E-selectin induc: 0

What do the screens show for `COC(=O)Cc1c(O)ccn(Cc2ccc(Cl)c(Cl)c2)c1=O`?
FGF22 binding: 0; ERAP1 inh: -3; F508del corr: 14*; DENV2 CPE: 5; E-selectin induc: 0

What do the screens show for `C[C@H](CO)N1C[C@H](C)[C@H](CN(C)S(=O)(=O)c2ccccc2)OCCCC[C@H](C)Oc2ccc(NS(=O)(=O)c3cccs3)cc2C1=O`?
FGF22 binding: 0; ERAP1 inh: 0; F508del corr: 0; DENV2 CPE: 13

What do the screens show for `COC(=O)c1ccccc1-c1ccc(/C=N/NC(N)=O)o1`?
FGF22 binding: 2.9*; F508del corr: 0; DENV2 CPE: 9; E-selectin induc: 1

How did CCC(C(=O)NCc1ccccc1)n1c(CSCCOc2ccccc2)nc2ccccc21 (stereo unspecified) do in these assays?
FGF22 binding: -1; ERAP1 inh: -1; F508del corr: -1; DENV2 CPE: 5; E-selectin induc: 0

What do the screens show for `COc1ccc(Cc2c(-c3ccccc3)nc3c(C)cc(Br)cn23)c(C)c1`?
FGF22 binding: 0; ERAP1 inh: 7; F508del corr: -1; DENV2 CPE: -9; E-selectin induc: 0

What do the screens show for `N#C[C@H]1[C@@H](c2ccc(C#CC3CCCCC3)cc2)[C@H](CO)N1C(=O)Cc1ccccn1`?
FGF22 binding: 0; ERAP1 inh: 0; F508del corr: 4; E-selectin induc: 0

Results for ClCc1csc(-c2ccccc2Cl)n1 ?
FGF22 binding: 43*; ERAP1 inh: 0; F508del corr: -1; DENV2 CPE: -5; E-selectin induc: 2

How did Cc1noc(C)c1NC(=O)N(C)C[C@@H]1Oc2ccc(NC(=O)CCC(F)(F)F)cc2C(=O)N([C@H](C)CO)C[C@H]1C do in these assays?
ERAP1 inh: -3; F508del corr: -3; DENV2 CPE: 8; E-selectin induc: -8

Results for CCc1cccc(NC(=O)c2cc(S(=O)(=O)N3CCCCC3)ccc2N2CCOCC2)c1 ?
FGF22 binding: 43*; ERAP1 inh: 1; F508del corr: -2; DENV2 CPE: 6; E-selectin induc: 1

How did CC(C)CCn1c2ccccc2c2cc(CC(N)=O)ccc21 do in these assays?
FGF22 binding: 0; F508del corr: -7; DENV2 CPE: 29*; E-selectin induc: 0

Results for COc1cc(C)c(/C=C(\C#N)C(=O)Nc2cccc(C)c2)cc1C(C)C ?
FGF22 binding: 44*; ERAP1 inh: 2; F508del corr: 0; DENV2 CPE: 2

What do the screens show for `C[C@H](CO)N1C[C@H](C)[C@H](CN(C)Cc2ccc(Oc3ccccc3)cc2)Oc2c(NC(=O)c3ccc(-c4nccs4)cc3)cccc2C1=O`?
FGF22 binding: -1; ERAP1 inh: -4; F508del corr: 0; DENV2 CPE: 15; E-selectin induc: -1
